CHO parental Ca = signal in parental CHO cells, OX1R antagonist counter-screen | AID 463079 | inhibition, % at 5.6 µM | parental CHO-K1, ATP-induced calcium, Fluo-8 fluorescence | 0.63% of 330,000 active;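 active = inhibition above that plate's mean sample inhibition plus 3 SD, cut at about 26% in these data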;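 also: 0% = ATP-challenged DMSO wells and 100% = DMSO wells without ATP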
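material = parental CHO cells | also added = ATP as calcium-mobilizing challenge | dosing = single point at 5.6 µM | detection = intracellular calcium via Fluo-8 no-wash fluorescent dye | read-out = % inhibition | benchmarks = low control ATP plus DMSO, high control DMSO only | repeats = one well per compound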
TAAR1 antag = human TAAR1 antagonism; AID 624466; inhibition, % at 3 µM; CHO RD-HGA16 TAAR1, Fluo-8 calcium fluorescence, antagonist; 1.5% of 360,000 active; Q96RJ0;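 active = inhibition above a per-plate cutoff, the mean inhibition of test compounds on that plate plus 3 SD, cut at about 49% in these data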;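 also: 0% = DMSO plus EC80 beta-PEA response and 100% = DMSO alone without agonist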
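System: CHO RD-HGA16 cells bearing hTAAR1. Reagent: EC80 β-phenethylamine stimulus. Schedule: seeding 17-24 h prior, 75-min 37 °C, 30-min RT dye loading. Signal: Fluo-8 intracellular calcium dye fluorescence, real-time kinetic reads. Read-out: % inhibition from peak post-agonist over basal fluorescence ratio. Benchmarks: vehicle wells and EC80 agonist wells. Replicates: n of 1.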
GPR7 antagonist = blocks human GPR7 receptor signaling | GPR7-expressing cells, fluorescence antagonist assay | inhibition, % at 4.4 µM | AID 1861 | 1.1% of 290,000 active; in the data active = inhibition above about 16%, passing the limit was not always enough;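 also: cells stimulated with the agonist NPW; 0% = agonist with vehicle and 100% = vehicle without agonist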
Target sequence (P48145 whole entry, looked up): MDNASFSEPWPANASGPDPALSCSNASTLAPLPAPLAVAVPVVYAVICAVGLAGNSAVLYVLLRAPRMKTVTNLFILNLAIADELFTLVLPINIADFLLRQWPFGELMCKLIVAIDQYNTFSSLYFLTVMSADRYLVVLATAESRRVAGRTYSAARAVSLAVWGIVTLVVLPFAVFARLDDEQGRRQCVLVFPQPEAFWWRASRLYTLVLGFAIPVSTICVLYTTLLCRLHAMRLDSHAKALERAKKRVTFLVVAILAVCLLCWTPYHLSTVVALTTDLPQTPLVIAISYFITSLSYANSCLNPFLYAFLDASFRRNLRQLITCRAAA
OX1R antag-1 = blocks the human orexin 1 receptor; O43613; CHO/OX1R cells, Fluo-8 calcium fluorescence, orexin A; inhibition, % at 5 µM; 0.43% of 330,000 active; AID 434989;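 active = inhibition above its plate's threshold, mean inhibition of all tested compounds on the plate plus 3 SD, cut at about 37% in these data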;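 also: 0% = orexin A challenge wells and 100% = SB-334867-A antagonist wells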
OX1R antag-2 = blocks the human orexin 1 receptor; O43613; OX1R-expressing cells, FRET antagonist read-out; inhibition, % at 6.6 µM; 1.8% of 330,000 active; AID 485270; in the data active = inhibition mostly above about 38%, no sharp cut-off; inactive = mostly below about 40%;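 also: 0% = agonist challenge alone and 100% = reference antagonist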
TAAR1 ag = human TAAR1 agonism; CHO RD-HGA16 TAAR1, Fluo-8 calcium fluorescence; vehicle wells 0%, saturating PEA agonist 100%; activation, % at 3 µM; 0.99% of 360,000 active; AID 624467;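 active = activation above the mean activation of all test compounds in the run plus 3 SD, cut at about 38% in these data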
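System: CHO RD-HGA16 cells carrying human TAAR1 plus Gα16; Incubation: 17-24 h seeding, 75 min 37 °C dye, 30 min RT; Measured by: Fluo-8 fluorescence, 5 s baseline then 140 s kinetic read; Control set: DMSO and PEA EC100; Replication: single well for each compound.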
OX1R HTRF confirm = confirmation of human orexin 1 receptor antagonists, HTRF format; 49% of 1,800 active; shares compounds with OX1R antag-2; OX1R-expressing cells, HTRF antagonist assay; inhibition, % at 6.6 µM; in the data active = inhibition above about 55%;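 also: CHO cells expressing OX1R stimulated with orexin A at about EC80; 0% = agonist challenge alone and 100% = reference antagonist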
CHO-K1 HTRF = counter-screen for OX1R antagonists: effect in parental CHO-K1 cells; shares compounds with OX1R antag-2; HTRF counterscreen; inhibition, % at 6.6 µM; 48% of 1,800 active; in the data active = inhibition above about 17%;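 also: 0% = agonist challenge with vehicle and 100% = vehicle alone without agonist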
Starred values were filed as active, the others as inactive; nt = no result given. Compounds with a hit are over-represented: about 4.6% of the library has one in this group of screens.

SMILES	CHO parental Ca	TAAR1 antag	GPR7 antagonist	OX1R antag-1	OX1R antag-2	TAAR1 ag	OX1R HTRF confirm	CHO-K1 HTRF
Cc1nc(NC(=O)c2ccccc2)sc1-c1csc(N)n1	-17	10	1	30	96*	19	92*	15
COCCNC(=O)C(c1ccc(Cl)cc1)N(Cc1ccco1)C(=O)CCC(=O)Nc1ccccn1 (centres undefined)	-16	-3	-3	9	82*	1	58*	3
C/C(=N\NC(=O)Cc1ccc(Cl)c(Cl)c1)c1cccnc1	nt	-16	2	nt	nt	1	nt	nt
CCN1C(=O)/C(=C2/C=Cc3cc(C)ccc3N2CC)N(C)C1=S	-11	-9	4	-14	134*	1	54	79*
Cc1nn(C(C)C(=O)NCC2CCCO2)c(C)c1[N+](=O)[O-] (centres undefined)	-5	-11	-10	-17	8	0	nt	nt
CSc1nc2ccc(NC(=O)c3cc4ccccc4o3)cc2s1	-14	0	-13	9	84*	0	91*	13
CCn1c(C)[n+](CCOC(C)=O)c2cc(Cl)c(Cl)cc21	4	-5	-5	-9	88*	0	24	5
CCNC(=O)N1CCN(c2ccc(N3CCN(Cc4ccccc4)[C@@H](C)C3)c(C)c2)[C@H](C)C1	nt	17	nt	nt	nt	4	nt	nt
CC1(C)CC(N=c2cc(-c3ccccc3)oc3ccc(Cl)cc23)CC(C)(C)N1	nt	6	-14	nt	nt	1	nt	nt
O=S(=O)(NCc1csc(-c2ccccc2)n1)c1ccc(Cl)s1	3	-13	9	-2	27	-1	nt	nt
CC(=O)c1ccc(OCC(=O)Nc2c(C)nn(-c3ccccc3)c2C)cc1	-8	16	nt	-8	91*	9	27	7
CCN1CCN(c2oc(-c3ccccc3C)nc2S(=O)(=O)c2ccccc2)CC1	nt	-8	nt	nt	nt	4	nt	nt
CCC(C)C(CO)NCCCn1cnc(C(=O)Nc2ccc(C)c(C)c2)n1 (centres undefined)	nt	9	nt	nt	nt	0	nt	nt
O=C(O)COc1ccccc1/C=C1\SC(=S)N(NC(=O)c2ccccc2O)C1=O	-14	-6	nt	-4	28	10	nt	nt
COc1ccc(S(=O)(=O)N2CCN(C(=O)NC3CCCCC3)CC2)cc1OC	-13	4	-2	-6	3	2	nt	nt
O=C1NC(C(=O)O)=CC(c2ccc([N+](=O)[O-])cc2)N1 (centres undefined)	-2	-1	-9	4	104*	0	48	78*
O=C(O)COc1c(Cl)cc(/C=C2/NC(=O)NC2=O)cc1Br	-9	11	-13	-15	88*	1	42	37*
CC(C)(C)n1nnnc1C(c1ccccc1)N1CCc2ccccc2C1 (centres undefined)	-15	nt	9	-15	3	nt	nt	nt
O=C(COc1ccc([N+](=O)[O-])cc1)N1CCc2ccccc2C1	0	7	-8	-9	11	0	nt	nt
COc1ccc(CCNC(=O)c2ccc(OCc3c(C)noc3C)c(OC)c2)cc1	-16	23	nt	-26	11	7	nt	nt
Cc1ccc(S(=O)(=O)NCCNc2ccc([N+](=O)[O-])cc2)cc1	7	5	17	-5	10	2	nt	nt
S=c1[nH]nc(Cc2sc(-c3ccccc3)nc2-c2ccccc2)o1	-8	1	13	-5	78*	-1	50	22*
COc1cc(C(=O)N2CCCN(c3nc4cc(C)ccc4cc3C#N)CC2)cc(OC)c1OC	-30	4	nt	24	80*	8	86*	5
Cc1ccc(NC(=O)CSc2nnc(-c3ccco3)o2)cc1	-3	8	2	-13	99*	4	8	6
O=C1c2cccc3cc([N+](=O)[O-])cc(c23)C(=O)N1c1nncs1	-8	-7	nt	-18	78*	12	61*	86*
COC(=O)C1=C(C)N(Cc2cccc(C(F)(F)F)c2)C(=NCc2ccc3c(c2)OCO3)NC1CCc1ccccc1 (centres undefined)	nt	-12	nt	nt	nt	13	nt	nt
COc1ccc(C(=O)NNC(=O)c2cc3cc(OC)ccc3oc2=O)cc1	1	-31	-8	-11	31	9	nt	nt
